Converted amounts (≈) assume the structure as drawn.
Tests used:
Format in all cases: functional
OVCAR-3 [1] = assay: Antiproliferative activity against human OVCAR-3 cells assessed as cell growth at 500 uM by SRB assay; conditions: read-out: Activity
SNB-75 = assay: Antiproliferative activity against human SNB75 cells by SRB assay
ACHN = assay: Antiproliferative activity against human ACHN cells assessed as cell growth at 50 uM by SRB assay; conditions: read-out: Activity
SK-MEL-5 [2] = assay: Antiproliferative activity against human SK-MEL-5 cells assessed as cell growth at 5 mM by SRB assay; conditions: read-out: Activity
HCT-116 = assay: Antiproliferative activity against human HCT116 cells assessed as cell growth at 0.5 uM by SRB assay; conditions: read-out: Activity
BT-549 [3] = assay: Antiproliferative activity against human BT549 cells assessed as cell growth at 5 uM by SRB assay; conditions: read-out: Activity
MDA-MB-231 = assay: Antiproliferative activity against human MDA-MB-231 cells assessed as cell growth at 0.5 uM by SRB assay; conditions: read-out: Activity
SN12C = assay: Antiproliferative activity against human SN12C cells assessed as cell growth at 0.5 uM by SRB assay; conditions: read-out: Activity
OVCAR-3 [4] = assay: Antiproliferative activity against human OVCAR-3 cells by SRB assay
BT-549 [5] = assay: Antiproliferative activity against human BT549 cells assessed as cell growth at 0.5 uM by SRB assay; conditions: read-out: Activity
SF-268 = assay: Antiproliferative activity against human SF268 cells assessed as cell growth at 0.5 uM by SRB assay; conditions: read-out: Activity
DU-145 = assay: Antiproliferative activity against human DU145 cells assessed as cell growth at […] by SRB assay; conditions: read-out: Activity
SF-539 = assay: Antiproliferative activity against human SF539 cells assessed as cell growth at 50 uM by SRB assay; conditions: read-out: Activity
A498 [6] = assay: Antiproliferative activity against human A498 cells by SRB assay
MDA-MB-435 = assay: Antiproliferative activity against human MDA-MB-435 cells assessed as cell growth at 50 uM by SRB assay; conditions: read-out: Activity
UACC-257 = assay: Antiproliferative activity against human UACC257 cells assessed as cell growth at 5 mM by SRB assay; conditions: read-out: Activity
SK-MEL-5 [7] = assay: Antiproliferative activity against human SK-MEL-5 cells assessed as cell growth at 500 uM by SRB assay; conditions: read-out: Activity
U-251 = assay: Antiproliferative activity against human U251 cells assessed as cell growth at 500 uM by SRB assay; conditions: read-out: Activity
NCI-H460 = assay: Antiproliferative activity against human NCI-H460 cells assessed as cell growth at 50 uM by SRB assay; conditions: read-out: Activity
SK-MEL-2 = assay: Antiproliferative activity against human SK-MEL-2 cells by SRB assay
HOP-92 [8] = assay: Antiproliferative activity against human HOP92 cells by SRB assay
LOX IMVI = assay: Antiproliferative activity against human LOXIMVI cells assessed as cell growth at 0.5 uM by SRB assay; conditions: read-out: Activity
MOLT-4 = assay: Antiproliferative activity against human MOLT4 cells by SRB assay
OVCAR-4 [9] = assay: Antiproliferative activity against human OVCAR4 cells assessed as cell growth at 5 mM by SRB assay; conditions: read-out: Activity
[10] = tested on: Radical scavenging activity; assay: Antioxidant activity assessed as DPPH radical scavenging activity after 20 mins
Procedure, shortened: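 Test solution at several concentrations (100 µL) mixed with 900 µL of 0.04 mg/mL DPPH in methanol, held 20 min at room temperature, absorbance read at 517 nm. Inhibition % = [(Ac − As)/Ac] × 100, with a blank holding 100 µL methanol in place of sample. Inhibition plotted against concentration; EC50 (mean ± SD) from linear regression of three determinations.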

HT-29 = assay: Antiproliferative activity against human HT-29 cells assessed as cell growth at 50 uM by SRB assay; conditions: read-out: Activity
BT-549 [11] = assay: Antiproliferative activity against human BT549 cells assessed as cell growth at 50 uM by SRB assay; conditions: read-out: Activity
OVCAR-5 = assay: Antiproliferative activity against human OVCAR5 cells at 500 uM by SRB assay
SR = assay: Antiproliferative activity against human SR cells by SRB assay
SNB-19 = assay: Antiproliferative activity against human SNB19 cells assessed as cell growth at 500 uM by SRB assay; conditions: read-out: Activity
HOP-92 [12] = assay: Antiproliferative activity against human HOP92 cells assessed as cell growth at 5 uM by SRB assay; conditions: read-out: Activity
KM12 = assay: Antiproliferative activity against human KM12 cells assessed as cell growth at 50 uM by SRB assay; conditions: read-out: Activity
UACC-62 = assay: Antiproliferative activity against human UACC62 cells assessed as cell growth at 500 uM by SRB assay; conditions: read-out: Activity
IGROV-1 = assay: Antiproliferative activity against human IGROV1 cells assessed as cell growth at 500 uM by SRB assay; conditions: read-out: Activity
MCF7 = assay: Antiproliferative activity against human MCF7 cells by SRB assay
OVCAR-4 [13] = assay: Antiproliferative activity against human OVCAR4 cells assessed as cell growth at 5 uM by SRB assay; conditions: read-out: Activity
A498 [14] = assay: Antiproliferative activity against human A498 cells assessed as cell growth at 0.5 uM by SRB assay; conditions: read-out: Activity
A498 [15] = assay: Antiproliferative activity against human A498 cells assessed as cell growth at 50 uM by SRB assay; conditions: read-out: Activity
[16] = read-out: LC50 (the source's name)
[17] = read-out: pLC50 (the source's name) (converted)

SMILES: O=C(/C=C/c1ccc(O)c(O)c1)OCCc1ccc(O)c(O)c1
- growth at 500 µM (OVCAR-3 [1]): 50%
- GI50 (SNB-75; read-out: GI50): 9.5 µM
- CC50 (SNB-75; [16]): > 50 µM
- TGI (SNB-75; read-out: TGI): > 50 µM
- GI50 (SNB-75; read-out: pGI50 (converted)): 9.55 µM
- CC50 (SNB-75; [17]): > 50.1 µM
- TGI (SNB-75; read-out: pTGI): > 50.1 µM
- growth at 50 µM (ACHN): 89%
- growth at 5000 µM (SK-MEL-5 [2]): -1%
- growth at 0.5 µM (HCT-116): 100%
- growth at 5 µM (BT-549 [3]): 100%
- growth at 0.5 µM (MDA-MB-231): 113%
- growth at 0.5 µM (SN12C): 74%
- GI50 (OVCAR-3 [4]; read-out: GI50): 5.17 µM
- CC50 (OVCAR-3 [4]; [16]): > 50 µM
- TGI (OVCAR-3 [4]; read-out: TGI): > 50 µM
- GI50 (OVCAR-3 [4]; read-out: pGI50 (converted)): 5.13 µM
- CC50 (OVCAR-3 [4]; [17]): > 50.1 µM
- TGI (OVCAR-3 [4]; read-out: pTGI): > 50.1 µM
- growth at 0.5 µM (BT-549 [5]): 94%
- growth at 0.5 µM (SF-268): 94%
- growth (DU-145): -22%
- growth at 50 µM (SF-539): 89%
- GI50 (A498 [6]; read-out: GI50): 8.05 µM
- CC50 (A498 [6]; [16]): > 50 µM
- TGI (A498 [6]; read-out: TGI): 36.1 µM
- GI50 (A498 [6]; read-out: pGI50 (converted)): 8.13 µM
- CC50 (A498 [6]; [17]): > 50.1 µM
- TGI (A498 [6]; read-out: pTGI (converted)): 36.3 µM
- growth at 50 µM (MDA-MB-435): 89%
- growth at 5000 µM (UACC-257): 18%
- growth at 500 µM (SK-MEL-5 [7]): 64%
- growth at 500 µM (U-251): 65%
- growth at 50 µM (NCI-H460): 100%
- GI50 (SK-MEL-2; read-out: GI50): 3.02 µM
- CC50 (SK-MEL-2; [16]): > 50 µM
- TGI (SK-MEL-2; read-out: TGI): 23.7 µM
- GI50 (SK-MEL-2; read-out: pGI50 (converted)): 3.02 µM
- CC50 (SK-MEL-2; [17]): > 50.1 µM
- TGI (SK-MEL-2; read-out: pTGI (converted)): 23.4 µM
- GI50 (HOP-92 [8]; read-out: GI50): 0.79 µM
- CC50 (HOP-92 [8]; [16]): > 50 µM
- TGI (HOP-92 [8]; read-out: TGI): 16.8 µM
- GI50 (HOP-92 [8]; read-out: pGI50 (converted)): 0.794 µM
- CC50 (HOP-92 [8]; [17]): > 50.1 µM
- TGI (HOP-92 [8]; read-out: pTGI (converted)): 17 µM
- growth at 0.5 µM (LOX IMVI): 92%
- GI50 (MOLT-4; read-out: GI50): 3.06 µM
- CC50 (MOLT-4; [16]): > 50 µM
- TGI (MOLT-4; read-out: TGI): > 50 µM
- GI50 (MOLT-4; read-out: pGI50 (converted)): 3.09 µM
- CC50 (MOLT-4; [17]): > 50.1 µM
- TGI (MOLT-4; read-out: pTGI): > 50.1 µM
- growth at 5000 µM (OVCAR-4 [9]): 21%
- EC50 [10]: 4.7 µg/mL (≈ 14.9 µM)
- growth at 50 µM (HT-29): 98%
- growth at 50 µM (BT-549 [11]): 97%
- Activity (OVCAR-5): 102%
- GI50 (SR; read-out: GI50): 1.49 µM
- CC50 (SR; [16]): > 50 µM
- TGI (SR; read-out: TGI): 12.7 µM
- GI50 (SR; read-out: pGI50 (converted)): 1.48 µM
- CC50 (SR; [17]): > 50.1 µM
- TGI (SR; read-out: pTGI (converted)): 12.6 µM
- growth at 500 µM (SNB-19): 79%
- growth at 5 µM (HOP-92 [12]): 60%
- growth at 50 µM (KM12): 81%
- growth at 500 µM (UACC-62): 52%
- growth at 500 µM (IGROV-1): 35%
- GI50 (MCF7; read-out: GI50): 3.86 µM
- CC50 (MCF7; [16]): > 50 µM
- TGI (MCF7; read-out: TGI): > 50 µM
- GI50 (MCF7; read-out: pGI50 (converted)): 3.89 µM
- CC50 (MCF7; [17]): > 50.1 µM
- TGI (MCF7; read-out: pTGI): > 50.1 µM
- growth at 5 µM (OVCAR-4 [13]): 95%
- growth at 0.5 µM (A498 [14]): 94%
- growth at 50 µM (A498 [15]): 95%

Reference: ChEMBL document CHEMBL1154899, “Synthesis and biological evaluation of caffeic acid 3,4-dihydroxyphenethyl ester” (J Nat Prod, 2010)
